Measurements taken from ChEMBL document CHEMBL1144082, “Orizabins V-VIII, tetrasaccharide glycolipids from the Mexican scammony root (Ipomoea orizabensis)” (1999).
Values after ≈ are worked out from the molar mass of the structure shown.

Tests used:
Type in all cases: functional
[1] = Cytotoxicity against human SQC1 cells after 72 hrs by SRB method; conditions: SQC1, 72 h, read-out: ED50 (the source's name)
Summary of the method: (§1)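 Cell lines kept in RPMI 1640 with 10% fetal bovine serum, 37 °C, 5% CO2, 100% humidity. Log-phase cells treated in triplicate with glycolipids over 0.16–20 μg/mL for 72 h at 37 °C, 5% CO2. Cell concentration determined by sulforhodamine B staining; ED50 taken as dose inhibiting 50% of control growth. Ellipticine as positive control.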

[2] = system: KB; assay: Cytotoxicity against human KB cells after 72 hrs by SRB method; conditions: read-out: ED50 (the source's name); summary of the method: as §1
[3] = system: OVCAR; assay: Cytotoxicity against human OVCAR cells after 72 hrs by SRB method; conditions: read-out: ED50 (the source's name); summary of the method: as §1
[4] = system: HCT-15; assay: Cytotoxicity against human HCT-15 cells after 72 hrs by SRB method; conditions: HCT-15, 72 h, read-out: ED50 (the source's name); summary of the method: as §1

Row | SMILES | EC50 [1] | EC50 [2] | EC50 [3] | EC50 [4]
1 | CCCCC[C@H]1CCCCCCCCCC(=O)O[C@@H]2[C@@H](O[C@@H]3O[C@H](C)[C@@H](O)[C@H](O)[C@H]3O)[C@H](C)O[C@@H](O[C@H]3[C@H](O[C@H]4[C@H](O1)O[C@H](C)[C@@H](O)[C@@H]4O)O[C@H](COC(=O)[C@@H](C)CC)[C@@H](O)[C@@H]3O)[C@@H]2OC(=O)[C@H](C)[C@@H](C)O [ORIZABIN VI] | > 15 µg/mL | 7 µg/mL (≈ 6.74 µM) | > 15 µg/mL | > 15 µg/mL
2 | CCCCC[C@H]1CCCCCCCCCC(=O)O[C@@H]2[C@@H](O[C@@H]3O[C@H](C)[C@@H](O)[C@H](O)[C@H]3O)[C@H](C)O[C@@H](O[C@H]3[C@H](O[C@H]4[C@H](O1)O[C@H](C)[C@@H](O)[C@@H]4O)O[C@H](COC(=O)[C@H](C)[C@@H](C)O)[C@@H](O)[C@@H]3O)[C@@H]2OC(=O)[C@@H](C)CC [ORIZABIN VII] | > 15 µg/mL | 7 µg/mL (≈ 6.74 µM) | > 15 µg/mL | > 15 µg/mL
3 | Cc1c2ccncc2c(C)c2c1[nH]c1ccccc12 [ELLIPTECINE] | 0.41 µg/mL (≈ 1.66 µM) | 0.33 µg/mL (≈ 1.34 µM) | 0.58 µg/mL (≈ 2.35 µM) | 0.24 µg/mL (≈ 0.974 µM)
4 | CCCCC[C@H]1CCCCCCCCCC(=O)O[C@@H]2[C@@H](O[C@@H]3O[C@H](C)[C@@H](O)[C@H](O)[C@H]3O)[C@H](C)O[C@@H](O[C@H]3[C@H](O[C@H]4[C@H](O1)O[C@H](C)[C@@H](O)[C@@H]4O)O[C@H](CO)[C@@H](O)[C@@H]3O)[C@@H]2OC(=O)[C@@H](C)CC [SCAMMONIN II] | > 15 µg/mL | 7 µg/mL (≈ 7.45 µM) | > 15 µg/mL | > 15 µg/mL
5 | CCCCC[C@H]1CCCCCCCCCC(=O)O[C@H]2[C@H](O)[C@@H](COC(=O)[C@H](C)[C@@H](C)O)O[C@@H](O[C@H]3[C@H](O1)O[C@H](C)[C@@H](O)[C@@H]3O)[C@@H]2O[C@@H]1O[C@@H](C)[C@H](O[C@@H]2O[C@H](C)[C@@H](O)[C@H](O)[C@H]2O)[C@@H](O)[C@H]1OC(=O)[C@@H](C)CC [ORIZABIN VIII] | > 15 µg/mL | 7 µg/mL (≈ 6.74 µM) | > 15 µg/mL | > 15 µg/mL
6 | CCCCC[C@H]1CCCCCCCCCC(=O)O[C@@H]2[C@@H](O[C@@H]3O[C@H](C)[C@@H](OC(=O)[C@H](C)[C@@H](C)O)[C@H](O)[C@H]3O)[C@H](C)O[C@@H](O[C@H]3[C@H](O[C@H]4[C@H](O1)O[C@H](C)[C@@H](O)[C@@H]4O)O[C@H](CO)[C@@H](O)[C@@H]3O)[C@@H]2OC(=O)[C@@H](C)CC [ORIZABIN V] | > 15 µg/mL | 7 µg/mL (≈ 6.74 µM) | > 15 µg/mL | > 15 µg/mL
7 | C/C=C(\C)C(=O)O[C@H]1[C@H](O)[C@@H](O)[C@H](O[C@@H]2[C@H]3OC(=O)CCCCCCCCC[C@H](CCCCC)O[C@@H]4O[C@H](C)[C@@H](O)[C@H](O)[C@H]4O[C@@H]4O[C@H](CO)[C@@H](O)[C@H](O)[C@H]4O[C@H](O[C@H]2C)[C@@H]3OC(=O)[C@@H](C)CC)O[C@@H]1C [SCAMMONIN I] | > 15 µg/mL | 7 µg/mL (≈ 6.85 µM) | > 15 µg/mL | > 15 µg/mL
